Measured values from different studies.
Compare with care: the assays were run in different laboratories.
CES2: Cocaine esterase (CES2, Homo sapiens, UniProt O00748)
SLC6A2: Sodium-dependent noradrenaline transporter (SLC6A2, Homo sapiens, UniProt P23975)
Oprk1: Kappa-type opioid receptor (Oprk1, Mus musculus, UniProt P33534)
FPR1: fMet-Leu-Phe receptor (FPR1, Homo sapiens, UniProt P21462)

Structure (SMILES) | target | observed | mode | technique | notes | quantity | value
COc1cc2c(cc1OC)C(=O)/C(=C/C1CCCCC1)C2 | CES2 | enzyme activity | inhibitor | fluorescence | with preincubation | IC50 | 2.42 µM
CCOC(=O)[C@@]12C[C@@H]1[C@@H](n1cnc3c(NCc4cccc(Cl)c4)nc(C#Cc4ccc(Cl)s4)nc31)[C@H](O)[C@@H]2O | SLC6A2 | ligand displacement |  | radioligand |  | Ki | 1.2 µM
CC(C)[C@@H](CN1CCc2ccccc2C1)NC(=O)c1cccc(-c2ccc(F)cc2)c1 | Oprk1 | ligand displacement |  | radioligand |  | Ki | 13 µM
COc1cc2c(cc1OC)C(=O)/C(=C/c1ccc(O)cc1)C2 | CES2 | enzyme activity | inhibitor | fluorescence | with preincubation | IC50 | 1.89 µM
CCOC(=O)[C@@]12C[C@@H]1[C@@H](n1cnc3c(NCCCCCc4ccccc4)nc(C#Cc4ccc(Cl)s4)nc31)[C@H](O)[C@@H]2O | SLC6A2 | ligand displacement |  | radioligand |  | Ki | 0.82 µM
CC(C)[C@@H](CN1CCc2ccccc2C1)NC(=O)c1ccc(F)cc1 | Oprk1 | ligand displacement |  | radioligand |  | Ki | 36.2 µM
N#Cc1ccc(C[C@H](Nc2nnc(-c3cccc(Br)c3)o2)C(=O)N2CCc3ccccc32)cc1 | FPR1 | calcium signal | agonist |  |  | EC50 | 27 µM
CCOC(=O)[C@@]12C[C@@H]1[C@@H](n1cnc3c(NC4CC4)nc(C#Cc4ccc(Cl)s4)nc31)[C@H](O)[C@@H]2O | SLC6A2 | ligand displacement |  | radioligand |  | Ki | 3.7 µM
CC(=O)N[C@@H](C)c1cc(Cl)ccc1C1CCN(C(=O)[C@@H]2CN(C(C)(C)C)C[C@H]2c2ccc(F)cc2F)CC1 | Melanocortin receptor 4 (MC4R, Homo sapiens, UniProt P32245) | cAMP | agonist |  |  | EC50 | 0.0078 µM
O=C1NC(=O)C(c2ccccc2)(c2ccccc2)N1 | CES2 | enzyme activity | inhibitor | fluorescence | with preincubation | IC50 | > 100 µM
N#CC[C@@]12C[C@@H]1[C@@H](n1cnc3c(NCc4cccc(Cl)c4)nc(C#Cc4ccc(Cl)s4)nc31)[C@H](O)[C@@H]2O | SLC6A2 | ligand displacement |  | radioligand |  | Ki | 4.1 µM
N#Cc1ccc(C[C@H](Nc2nnc(-c3cccc(Br)c3)s2)C(=O)N2CCc3ccccc32)cc1 | FPR1 | calcium signal | agonist |  |  | EC50 | 32.9 µM
CCOC(=O)[C@@]12C[C@@H]1[C@@H](n1ccc3c(NCCCCCc4ccccc4)nc(C#Cc4ccccc4)nc31)[C@H](O)[C@@H]2O | SLC6A2 | ligand displacement |  | radioligand |  | Ki | 0.47 µM
COc1cc2c(cc1OC)C(=O)/C(=C/c1ccc(C)cc1Cl)C2 | CES2 | enzyme activity | inhibitor | fluorescence | with preincubation | IC50 | > 100 µM
CCOC(=O)[C@@]12C[C@@H]1[C@@H](n1cnc3c(NCCCCCc4ccccc4)nc(I)nc31)[C@H](O)[C@@H]2O | SLC6A2 | ligand displacement |  | radioligand |  | Ki | 4.6 µM
COc1ccc(/C=C2\Cc3cc(OC)c(OC)cc3C2=O)cc1OC | CES2 | enzyme activity | inhibitor | fluorescence | with preincubation | IC50 | > 100 µM
CCCCC[C@H](O)/C=C/[C@H]1C(=O)C[C@H](O)[C@@H]1C/C=C\CCCC(=O)O | Prostaglandin D2 receptor (PTGDR, Homo sapiens, UniProt Q13258) | G protein activation | agonist | BRET |  | EC50 | 0.00646 µM
COc1cc([C@@H]2c3cc4c(cc3[C@@H](O[C@@H]3O[C@@H]5CO[C@@H](C)O[C@H]5[C@H](O)[C@H]3O)[C@H]3COC(=O)[C@H]23)OCO4)cc(OC)c1O | CES2 | enzyme activity | inhibitor | fluorescence | with preincubation | IC50 | > 100 µM
CC(C)[C@@H](CN1CCc2ccccc2C1)NC(=O)c1ccc([N+](=O)[O-])s1 | Oprk1 | ligand displacement |  | radioligand |  | Ki | 9.06 µM
